{"data": "Published values collected from several papers", "target": "MAP kinase-interacting serine/threonine-protein kinase 1 (MKNK1, Homo sapiens, UniProt Q9BUB5)", "note": "Lines come from different studies, so protocols differ."}
{"Structure (SMILES)": "CN(C)c1nccc(-c2cnn3ncccc23)n1", "test": "binding", "setting": "1 µM", "remaining binding [%]": 100}
{"Structure (SMILES)": "CCN1CCN(Cc2ccc(C(=O)Nc3ccc(C)c(Oc4ccc5c(c4)CC(=O)N5)c3)cc2C(F)(F)F)CC1", "test": "binding, competition with immobilised ligand", "setting": "1 µM", "remaining binding [%]": 100}
{"Structure (SMILES)": "NS(=O)(=O)c1cc(NC(=O)Cc2ccccc2)ccc1Oc1cccc(Cl)c1", "test": "cell-free assay, competition with immobilised ligand", "setting": "1 µM", "remaining binding [%]": 79}
{"Structure (SMILES)": "C[C@@H]1CN(c2ccc3ncc(-c4ccc5[nH]nc(C6CC6)c5c4)n3n2)C[C@H](C)O1", "test": "binding, competition with immobilised ligand", "setting": "50 nM", "remaining binding [%]": 92}
{"Structure (SMILES)": "N[C@@H]1CCN(c2nccc(-c3cnn4ncccc34)n2)C1", "test": "binding", "setting": "1 µM", "remaining binding [%]": 68}
{"Structure (SMILES)": "C[C@@H]1CN(c2cc(-c3n[nH]c4ccc(OC5(C)CC5)cc34)ncn2)C[C@H](C)O1", "test": "cell-free assay, competition with immobilised ligand", "setting": "0.1 µM", "remaining binding [%]": 67}
{"Structure (SMILES)": "CN(c1nccc(-c2cnn3ncccc23)n1)C1CC1", "test": "binding", "setting": "1 µM", "remaining binding [%]": 98}
{"Structure (SMILES)": "CC(=O)C1=C(C)N(c2cccc(C(F)(F)F)c2)C(=O)N[C@@H]1c1ccc(C#N)nc1", "test": "cell-free assay, competition with immobilised ligand", "setting": "1 µM", "remaining binding [%]": 100}
{"Structure (SMILES)": "c1cncc(-c2cccc(Nc3nccc(NC4CCCCC4)n3)c2)c1", "test": "binding, competition with immobilised ligand", "setting": "10 µM", "remaining binding [%]": 89}
{"Structure (SMILES)": "CN(C)c1ncc(F)c(-c2cnn3ncccc23)n1", "test": "binding", "setting": "1 µM", "remaining binding [%]": 62}
{"Structure (SMILES)": "O=C(NCCCN1CCOCC1)c1ccc(Nc2nccc(-c3cc4ccccc4s3)n2)cc1", "test": "binding, competition with immobilised ligand", "setting": "1 µM", "remaining binding [%]": 43}
{"Structure (SMILES)": "COc1cnc(Nc2cccc(S(N)(=O)=O)c2)nc1N1CCN(c2ccccc2)CC1", "test": "binding, competition with immobilised ligand", "setting": "1 µM", "remaining binding [%]": 83}
{"Structure (SMILES)": "CC(C)(C)c1ccc(-c2nc(CBr)nn2-c2cccc(O)c2)cc1", "test": "cell-free assay, competition with immobilised ligand", "setting": "10 µM", "remaining binding [%]": 57}
{"Structure (SMILES)": "COc1cc(-c2cn(C3CCc4c(F)cccc4N(CC(F)(F)F)C3=O)nn2)ccc1-n1cnc(C)c1 (stereo not shown)", "test": "cell-free assay, competition with immobilised ligand", "setting": "1 µM", "remaining binding [%]": 87}
{"Structure (SMILES)": "O=C(Nc1c[nH]nc1C(=O)NC1CCNCC1)c1cc(F)cc(F)c1", "test": "binding, competition with immobilised ligand", "setting": "1 µM", "remaining binding [%]": 100}
{"Structure (SMILES)": "COc1ccnn2ncc(-c3ccnc(N(C)C)n3)c12", "test": "binding", "setting": "1 µM", "remaining binding [%]": 95}
{"Structure (SMILES)": "O=C(c1ccc(Nc2nccc(-c3cc4ccccc4s3)n2)cc1)N1CCC(N2CCCC2)CC1", "test": "binding, competition with immobilised ligand", "setting": "1 µM", "remaining binding [%]": 18}
{"Structure (SMILES)": "CSc1cccnc1N1CCN(Cc2nc3ccccc3[nH]2)CC1", "test": "cell-free assay, competition with immobilised ligand", "setting": "1 µM", "remaining binding [%]": 98}
{"Structure (SMILES)": "COc1ncc2cc3ccccc3nc2c1C#N", "test": "cell-free assay, competition with immobilised ligand", "setting": "5 µM", "remaining binding [%]": 96}
{"Structure (SMILES)": "CN(c1ccnc(CNc2nc(Nc3ccc4c(c3)CC(=O)N4)ncc2C(F)(F)F)n1)S(C)(=O)=O", "test": "cell-free assay, competition with immobilised ligand", "setting": "1 µM", "remaining binding [%]": 45}
{"Structure (SMILES)": "O=C(NCCCN1CCOCC1)c1ccc(Nc2ncc(Cl)c(-c3ccc(Cl)s3)n2)cc1", "test": "binding, competition with immobilised ligand", "setting": "1 µM", "remaining binding [%]": 84}
{"Structure (SMILES)": "CNC(=O)Nc1ccc2c(c1)[C@@]1(CC2)OC(=O)N(CC(=O)N(Cc2ccc(F)cc2)[C@@H](C)C(F)(F)F)C1=O", "test": "cell-free assay, competition with immobilised ligand", "setting": "1 µM", "remaining binding [%]": 94}
{"Structure (SMILES)": "CN(C)c1nccc(-c2cnc3ncccn23)n1", "test": "binding", "setting": "1 µM", "remaining binding [%]": 67}
{"Structure (SMILES)": "CCS(=O)(=O)c1cc2cc(C[C@@](O)(CC(C)(C)c3ccc(F)cc3C(N)=O)C(F)(F)F)[nH]c2cn1", "test": "cell-free assay, competition with immobilised ligand", "setting": "1 µM", "remaining binding [%]": 46}
{"Structure (SMILES)": "C[C@H]1CCN(c2nccc(-c3cnn4ncccc34)n2)C1", "test": "binding", "setting": "1 µM", "remaining binding [%]": 59}
